Assays:
[1] = Hydrophobicity index measured by retention time on a reverse phase HPLC column.; assay type: ADME
[2] = target: Adenosine A2 receptor (Rattus norvegicus) (UniProt P29276+P30543); test: Inhibition of radioligand R[3H]-CGS 21680 binding to adenosine A2 receptors in rat striatal membrane at 20 uM concentration.; assay type: cell membranes; settings: Striatum
Outline: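 Striata from male Wistar rats (300-400 g) were homogenized in 50 mM Tris-HCl pH 7.4 with 10 mM MgCl2 and pelleted twice at 48000g. Assay: membranes at 100-200 µg/mL, 5 nM [3H]CGS 21680, 90 min at 23 °C. Nonspecific binding defined with 20 µM 2-chloroadenosine. Filtration and counting as in the A1 assay. Compounds tested at 20 µM; result expressed as % inhibition of control binding.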

[3] = target: T1, Adenosine receptor A1 (Rattus norvegicus) (UniProt P25099); test: Inhibition of radioligand R[3H]-N6-PIA binding to adenosine A1 receptors in rat whole brain membrane at 20 uM concentration.; assay type: cell membranes
T1 sequence (whole entry): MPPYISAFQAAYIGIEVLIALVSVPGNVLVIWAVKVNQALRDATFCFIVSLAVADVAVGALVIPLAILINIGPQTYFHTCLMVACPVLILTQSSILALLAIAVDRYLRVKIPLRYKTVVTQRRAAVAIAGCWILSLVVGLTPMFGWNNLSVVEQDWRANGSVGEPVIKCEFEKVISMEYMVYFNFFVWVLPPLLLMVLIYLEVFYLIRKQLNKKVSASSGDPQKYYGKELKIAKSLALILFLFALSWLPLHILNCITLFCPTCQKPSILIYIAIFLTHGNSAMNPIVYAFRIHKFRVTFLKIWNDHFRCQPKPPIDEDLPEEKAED
Outline: (§1)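 Rat whole-brain synaptosomal membranes were made by sucrose homogenization and 14500g pelleting. They were pretreated with adenosine deaminase (2 IU/mL, 37 °C, 30 min). Assay: membranes at 100-200 µg/mL, 2 nM R-[3H]N6-PIA, 50 mM Tris-HCl pH 7.4 with 1 mM MgCl2, 60 min at 37 °C. Compounds in DMSO. Nonspecific binding defined with 100 µM R-N6-PIA. GF/B filtration and scintillation counting. […] At least three runs in triplicate.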

Adenosine A2 receptor = Adenosine A2 receptor (Rattus norvegicus, UniProt P29276+P30543); test: Inhibitory concentration against [3H]CGS 21680 binding to adenosine A2 receptors in rat striatal membrane
Adenosine receptor A1 [4] = target: T2, Adenosine receptor A1 (Rattus norvegicus, UniProt P25099); test: Inhibitory concentration against R[3H]-N6-PIA binding to adenosine A1 receptor in rat whole brain membrane; assay type: cell membranes
T2 sequence (P25099 whole entry): T1 sequence (whole entry)
Outline: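 Rat whole-brain synaptosomal membranes were made by sucrose homogenization and 14500g pelleting. They were pretreated with adenosine deaminase (2 IU/mL, 37 °C, 30 min). Assay: membranes at 100-200 µg/mL, 2 nM R-[3H]N6-PIA, 50 mM Tris-HCl pH 7.4 with 1 mM MgCl2, 60 min at 37 °C. Compounds in DMSO. Nonspecific binding defined with 100 µM R-N6-PIA. GF/B filtration and scintillation counting. At least three runs in triplicate.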

[5] = target: Adenosine receptors; A1 & A2 (Rattus norvegicus) (UniProt P29276+P25099+P30543); test: Ratio of IC50 for A2 and A1 receptor binding; assay type: protein assay
Adenosine receptor A1 [6] = target: T2, Adenosine receptor A1; test: Inhibitory concentration against R[3H]-N6-PIA binding to adenosine A1 receptors in rat whole brain membrane; assay type: cell membranes; outline: as §1

SMILES | k' [1] | inhibition [2] | inhibition [3] | IC50 (Adenosine A2 receptor) | IC50 (Adenosine receptor A1 [4]) | Ratio [5] | IC50 (Adenosine receptor A1 [6])
Cn1c(=O)[nH]c2c(cnn2-c2cccc(N)c2)c1=N | 0.7 | 0% | 0% |  |  |  | 
N=c1c2cnn(-c3ccccc3)c2[nH]c(=O)n1-c1ccccc1 | 5.1 | 0% | 25% |  |  |  | 
CCCn1ncc2c(=N)n(C)c(=O)[nH]c21 | 0.8 | 0% | 5% |  |  |  | 
CCCn1c(=O)[nH]c2c(cnn2-c2cccc(Cl)c2)c1=N | > 36.5 | 35% | 68% | 47.3 µM | 14.6 µM | 3.2 | 
Cn1c(=O)[nH]c2c(cnn2-c2cccc([N+](=O)[O-])c2)c1=N | > 36.5 | 1% | 2% |  |  |  | 
Cn1c(=O)[nH]c2c(cnn2-c2ccccc2Cl)c1=N | 1.7 | 0% | 7% |  |  |  | 
Cn1c(=O)[nH]c2c(cnn2-c2cccc(Br)c2)c1=N | 17.5 | 1% | 40% |  |  |  | 
Cn1c(=O)[nH]c2c(cnn2-c2ccc(Cl)cc2)c1=N | 13.6 | 0% | 37% |  |  |  | 
CCn1c(=O)[nH]c2c(cnn2-c2cccc(Cl)c2)c1=N | 21.9 | 24% | 70% | 23.5 µM | 19.8 µM | 1.2 | 
Cn1c(=O)[nH]c2c(cnn2-c2cc(Cl)cc(Cl)c2)c1=N | > 36.5 | 0% | 29% |  |  |  | 
CCn1c(=O)[nH]c2c(cnn2-c2ccccc2)c1=N | 4.2 | 16% | 58% | 81.8 µM | 20.1 µM | 4.1 | 
Cn1c(=O)[nH]c2c(cnn2-c2ccc(Cl)cc2Cl)c1=N | 7.1 | 0% | 9% |  |  |  | 
Cn1c(=O)[nH]c2c(cnn2C)c1=N | 0.1 | 0% | 6% |  |  |  | 
Cn1c(=O)[nH]c2c(cnn2-c2ccccc2N)c1=N | 0.8 | 0% | 0% |  |  |  | 
Cn1c(=O)[nH]c2c(cnn2-c2cccc(Cl)c2)c1=N | 14.2 | 29% | 53% |  |  |  | 16.5 µM
Cn1c(=O)[nH]c2c(cnn2-c2ccc(N)cc2)c1=N | 0.3 | 0% | 0% |  |  |  | 
Cn1c(=O)[nH]c2c(cnn2-c2cccc(F)c2)c1=N | 5.8 | 22% | 44% |  |  |  | 
Cn1c(=O)[nH]c2c(cnn2-c2ccc([N+](=O)[O-])cc2)c1=N | > 36.5 | 0% | 5% |  |  |  | 
Cn1c(=O)[nH]c2c(cnn2-c2cc(Cl)ccc2Cl)c1=N | 4.8 | 3% | 1% |  |  |  | 
CCCCn1c(=O)[nH]c2c(cnn2-c2ccccc2)c1=N | 18.5 | 21% | 72% | 24.8 µM | 9.6 µM | 2.6 | 
Cn1c(=O)[nH]c2c(cnn2-c2ccc(Br)cc2)c1=N | 18.9 | 7% | 34% |  |  |  | 
Cn1c(=O)[nH]c2c(cnn2-c2ccccc2F)c1=N | 1.1 | 0% | 8% |  |  |  | 
CCCCn1c(=O)[nH]c2c(cnn2-c2cccc(Cl)c2)c1=N | > 36.5 | 38% | 58% | 19.2 µM |  |  | 
CCCn1c(=O)[nH]c2c(cnn2-c2ccccc2)c1=N | 7.5 | 7% | 52% | 50.2 µM | 50.7 µM | 1 | 
Cn1c(=O)[nH]c2c(cnn2-c2ccc(F)cc2)c1=N | 4.1 | 0% | 26% |  |  |  | 
Cn1c(=O)[nH]c2c(cnn2-c2ccccc2)c1=N | 2.6 | 7% | 30% |  |  |  | 
Cn1c(=O)[nH]c2c(cnn2-c2ccccc2Br)c1=N | 1.8 | 0% | 6% |  |  |  | 
Cn1c(=O)[nH]c2c(cnn2-c2ccccc2[N+](=O)[O-])c1=N | 0.9 | 7% | 5% |  |  |  | 

Source: ChEMBL document CHEMBL1125214, “Synthesis and adenosine receptor affinity of a series of pyrazolo[3,4-d]pyrimidine analogues of 1-methylisoguanosine” (J Med Chem, 1991)
